The text below walks through data of ChEMBL document CHEMBL5376017, “Glucosamine substituted sulfonylureas: IRS-PI3K-PKC-AKT-GLUT4 insulin signalling pathway intriguing agent” (RSC Med Chem, 2024).

Data set [1] deals with Soleus muscle. Kind of data set: Downregulation of PKC-alpha expression in insulin resistant Sprague-Dawley rat soleus muscle at 1 to 2 uM incubated for 24 hrs by qRT-PCR analysis. The note with it: dose 1-2 µM. It is filed as functional, tissue-based. In a few lines: (§1)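 Isolated rat soleus muscle in gassed (95% O2–5% CO2) Krebs–Henseleit buffer. Insulin resistance induced in four steps: KHB with 0.1% BSA and 1 mM pyruvate for 24 h at 37 °C, then high glucose/insulin for 24 h, then 25 mM glucose for 5 h, then insulin for 30 min. Tissue then exposed in KHB for 24 h. qPCR normalized to β-/γ-actin geometric mean. Mean ± SEM, ANOVA/Duncan.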
In general terms: In qPCR the cycle at which signal appears reflects the starting amount.

Data set [2] has as its system L6. Kind of data set: Upregulation of PI3K expression in insulin resistant myotube differentiated rat L6 cells at 1 to 2 uM incubated for 24 hrs by qRT-PCR analysis. It is filed as functional, cell-based. The conditions noted are these: dose 1-2 µM. In a few lines: (§2)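 L6 myoblasts differentiated to myotubes in DMEM with 2% horse serum for 7 days, 2 × 10^4 cells per well. Insulin resistance induced in three steps: 25 mM glucose plus insulin for 24 h, then 5 mM glucose without insulin for 5 h, then insulin for 30 min. Compounds in DMEM with 2% inactivated FBS for 24 h. qPCR normalized to geometric mean of β-actin and γ-actin. Mean ± SEM, one-way ANOVA with Duncan test.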

The test system of data set [3] is L6. Kind of data set: Upregulation of GLUT4 expression in insulin resistant myotube differentiated rat L6 cells at 1 to 2 uM incubated for 24 hrs by qRT-PCR analysis. It is filed as functional, cell-based. The conditions noted are these: dose 1-2 µM. An outline of the steps:
as §2

Data set [4] relates to Soleus muscle. Kind of data set: Upregulation of IRS-1 expression in insulin resistant Sprague-Dawley rat soleus muscle at 1 to 2 uM incubated for 24 hrs by qRT-PCR analysis. Type of data set: functional, tissue-based. The conditions noted are these: dose 1-2 µM. An outline of the steps: as §1
For data set [5], the system named is L6. Kind of data set: Upregulation of PKB/AKT2 expression in insulin resistant myotube differentiated rat L6 cells at 2 uM incubated for 24 hrs by qRT-PCR analysis. Type of data set: functional, cell-based. An outline of the steps: as §2
Data set [6] deals with L6. Kind of data set: Downregulation of PKC-alpha expression in insulin resistant myotube differentiated rat L6 cells at 1 to 2 uM incubated for 24 hrs by qRT-PCR analysis. It is filed as functional, cell-based. The note with it: dose 1-2 µM. An outline of the steps:
as §2

A short description of data set [7]: Cytotoxicity against rat L6 cells assessed as cell viability at 50 to 250 uM incubated for 24 hrs by MTT assay relative to control. It is filed as toxicity, cell-based. The conditions noted are these: dose 50-250 µM, read-out: Activity. In a few lines: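 Rat L6 myoblasts, 2 × 10^4 cells per mL, allowed to attach, then exposed for 24 h to five concentrations (50–250 μM) from DMSO stocks; 0.1% DMSO as negative control. MTT at 0.5 mg mL−1 added for 4 h, formazan dissolved in DMSO, absorbance read at 570 nm. Viability calculated against control. Triplicate wells, three independent experiments.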
(Tetrazolium assays rely on reduction of a dye to a coloured formazan, in cell work by metabolically active cells.)

In data set [8] the test system is Soleus muscle. Kind of data set: Upregulation of PI3K expression in insulin resistant Sprague-Dawley rat soleus muscle at 1 to 2 uM incubated for 24 hrs by qRT-PCR analysis. Type of data set: functional, tissue-based. The note with it: dose 1-2 µM. In a few lines: as §1
Data set [9] has as its system Soleus muscle. Kind of data set: Upregulation of PKB/AKT2 insulin resistant Sprague-Dawley rat soleus muscle at 2 uM incubated for 24 hrs by qRT-PCR analysis. It is filed as functional, tissue-based. In a few lines:
as §1

Data set [10] deals with Soleus muscle. Kind of data set: Upregulation of GLUT4 expression in insulin resistant Sprague-Dawley rat soleus muscle at 1 to 2 uM incubated for 24 hrs by qRT-PCR analysis. It is filed as functional, tissue-based. The note with it: dose 1-2 µM. An outline of the steps: as §1
In data set [11] the test system is L6. Kind of data set: Upregulation of IRS-1 expression in insulin resistant myotube differentiated rat L6 cells at 1 to 2 uM incubated for 24 hrs by qRT-PCR analysis. Type of data set: functional, cell-based. The conditions noted are these: dose 1-2 µM. In a few lines:
as §2

For data set [12], the system named is Soleus muscle. Kind of data set: Upregulation of GLUT4 expression in insulin resistant Sprague-Dawley rat soleus muscle incubated for 24 hrs by qRT-PCR analysis. It is filed as functional, tissue-based. In a few lines:
as §1

The subject of data set [13] is Soleus muscle. Kind of data set: Downregulation of PKC-alpha expression in insulin resistant Sprague-Dawley rat soleus muscle incubated for 24 hrs by qRT-PCR analysis. It is filed as functional, tissue-based. In a few lines: as §1
Data set [14] concerns L6. Kind of data set: Upregulation of IRS-1 expression in insulin resistant myotube differentiated rat L6 cells incubated for 24 hrs by qRT-PCR analysis. It is filed as functional, cell-based. An outline of the steps:
as §2

Data set [15] concerns L6. Kind of data set: Downregulation of PKC-alpha expression in insulin resistant myotube differentiated rat L6 cells incubated for 24 hrs by qRT-PCR analysis. Type of data set: functional, cell-based. In a few lines:
as §2

Data set [16] concerns L6. Kind of data set: Upregulation of PKB/AKT2 expression in insulin resistant myotube differentiated rat L6 cells incubated for 24 hrs by qRT-PCR analysis. Type of data set: functional, cell-based. In a few lines: as §2
Data set [17] concerns Soleus muscle. Kind of data set: Upregulation of PI3K expression in insulin resistant Sprague-Dawley rat soleus muscle incubated for 24 hrs by qRT-PCR analysis. Type of data set: functional, tissue-based. In a few lines:
as §1

The test system of data set [18] is L6. Kind of data set: Upregulation of GLUT4 expression in insulin resistant myotube differentiated rat L6 cells incubated for 24 hrs by qRT-PCR analysis. Type of data set: functional, cell-based. An outline of the steps:
as §2

Activity calls are given as the source filed them. The calls are words filed in the database; no cut-off is given here.

Take `CC(=O)OC[C@H]1OC(OC(C)=O)[C@H](NC(=O)NS(=O)(=O)c2ccccc2)[C@@H](OC(C)=O)[C@@H]1OC(C)=O` (some centres undefined): the result with Soleus muscle [1], in the data set with L6 [2], in the data set on L6 [3], in the data set with Soleus muscle [4], in the data set on L6 [5] and in the data set with L6 [6] was Active. Besides, the outcome in the data set with Soleus muscle [8], in the data set on Soleus muscle [9], in the data set on Soleus muscle [10] and in the data set with L6 [11] was Active. Also, in [7], the viability at 24 h, up to 250 µM worked out at 50%.

Consider `O=C(N[C@H]1C(O)O[C@H](CO)[C@@H](O)[C@@H]1O)NS(=O)(=O)c1ccccc1` (some centres undefined), for which the outcome in the data set on Soleus muscle [1], with L6 [2], with L6 [3], in the data set on Soleus muscle [4], in the data set on L6 [5] and with L6 [6] was Active. Besides, the outcome in the data set on Soleus muscle [8], in the data set on Soleus muscle [9], in the data set on Soleus muscle [10] and in the data set with L6 [11] was Active. Moreover, the viability at 24 h, up to 250 µM in data set [7] is under 50%.

`Cc1ccc(S(=O)(=O)NC(=O)N[C@H]2C(O)O[C@H](CO)[C@@H](O)[C@@H]2O)cc1` (some centres undefined): the result in the data set with Soleus muscle [1], in the data set with L6 [2], with L6 [3], with Soleus muscle [4], with L6 [5] and in the data set on L6 [6] was Active. Further, the outcome with Soleus muscle [8], in the data set on Soleus muscle [9], with Soleus muscle [10] and with L6 [11] was Active. For the same compound, in [7], the viability at 24 h, up to 250 µM stood at 50%.

Consider `CCC1=C(C)CN(C(=O)NCCc2ccc(S(=O)(=O)NC(=O)N[C@H]3CC[C@H](C)CC3)cc2)C1=O`, for which the outcome in the data set on Soleus muscle [12], with Soleus muscle [13], in the data set on L6 [14], in the data set with L6 [15], in the data set on L6 [16] and in the data set with Soleus muscle [17] was Active.

For `CN(C)C(=N)NC(=N)N`, the result with Soleus muscle [12], with Soleus muscle [13], in the data set with L6 [14], in the data set with L6 [18], in the data set with L6 [15] and in the data set on L6 [16] was Active. The result with Soleus muscle [17] was Active.

For `CC(=O)OC[C@H]1OC(OC(C)=O)[C@H](NC(=O)NS(=O)(=O)c2ccc(Cl)cc2)[C@@H](OC(C)=O)[C@@H]1OC(C)=O` (some centres undefined), the outcome in the data set on Soleus muscle [1], with L6 [2], in the data set with L6 [3], with Soleus muscle [4], with L6 [5] and in the data set with L6 [6] was Active. The outcome in the data set on Soleus muscle [8], in the data set with Soleus muscle [9], with Soleus muscle [10] and in the data set on L6 [11] was Active. In addition, the viability at 24 h, up to 250 µM in [7] was found to be 50%.

Turning to `O=C(N[C@H]1C(O)O[C@H](CO)[C@@H](O)[C@@H]1O)NS(=O)(=O)c1ccc(Cl)cc1` (some centres undefined), the outcome in the data set with Soleus muscle [1], with L6 [2], with L6 [3], with Soleus muscle [4], in the data set with L6 [5] and with L6 [6] was Active. Also, the result with Soleus muscle [8], in the data set with Soleus muscle [9], in the data set with Soleus muscle [10] and in the data set on L6 [11] was Active. Also, the viability at 24 h, up to 250 µM in [7] stood at 50%.

Take `CC(=O)OC[C@H]1OC(OC(C)=O)[C@H](NC(=O)NS(=O)(=O)c2ccc(C)cc2)[C@@H](OC(C)=O)[C@@H]1OC(C)=O` (some centres undefined): the result with Soleus muscle [1], with L6 [2], in the data set on L6 [3], in the data set on Soleus muscle [4], in the data set with L6 [5] and in the data set on L6 [6] was Active. Also, the outcome in the data set with Soleus muscle [8], in the data set on Soleus muscle [9], with Soleus muscle [10] and with L6 [11] was Active. Besides, in data set [7], the viability at 24 h, up to 250 µM is 50%.
